Our source for the Activity, inhibition and concentration values is ChEMBL document CHEMBL4706651, “Peripheral Selective Oxadiazolylphenyl Alanine Derivatives as Tryptophan Hydroxylase 1 Inhibitors for Obesity and Fatty Liver Disease” (J Med Chem, 2021).

The test system of data set [1] is Mus musculus. The data set can be described thus: Anti-obesity activity in C57BL/6J mouse model of diet-induced obesity assessed as reduction in adipocyte size in iWAT at 10 mg/kg, ip dosed daily for 8 weeks by H and E staining based histological analysis. Format: functional, organism-based. The method in brief:
(§1)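 C57BL/6J mice, 12 weeks old, given daily ip vehicle or drug during 8 weeks of high-fat diet (60% fat calories). Sacrificed after 6 h fasting. Five-micron paraffin sections of eWAT, iWAT and BAT were deparaffinized and stained with H&E. Crown-like structures, adipocyte size, lipid droplets and multilocular cells were assessed. Scale bar 100 μm.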

The target in the next data set is CYP3A4 (Homo sapiens, UniProt P08684). Nature of the data set: Inhibition of CYP3A4 (unknown origin) at 10 uM relative to control. Format: ADME.
The test system of data set [2] is Mus musculus. Nature of the data set: Anti-obesity activity in C57BL/6J mouse model of diet-induced obesity assessed as increase in lean body mass at 10 mg/kg, ip dosed daily for 8 weeks. Format: functional, organism-based. The method in brief: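 High-fat diet (60% fat calories) fed to C57BL/6J mice from 12 weeks old, with daily ip vehicle or drug for 8 weeks. Fat, lean and fluid mass were measured in live mice with a body composition analyzer and expressed as percent. n = 6/group; means SEM.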

Data set [3] deals with Mus musculus. Nature of the data set: Anti-obesity activity in C57BL/6J mouse model of diet-induced obesity assessed as increase in heat production at 10 mg/kg, ip dosed daily for 8 weeks by indirect calorimetry. Format: functional, organism-based. The method in brief:
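Daily ip dosing of C57BL/6J mice on high-fat diet (60% fat calories), starting at 12 weeks of age, for eight weeks. Mice were housed singly in an eight-chamber open-circuit indirect calorimetry system and monitored for 72 h in the fed state. VO2 and VCO2 were recorded. RER = VCO2/VO2; heat production = (3.185 + 1.232 × RER) × VO2. n = 5/group; means SEM.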

Data set [4] relates to Mus musculus. The data set can be described thus: Anti-obesity activity in C57BL/6J mouse model of diet-induced obesity assessed as suppression of 5-HT levels in brain at 10 mg/kg, ip dosed daily for 1 week by LC-MS/MS analysis. Format: functional, organism-based. Conditions: time 1.0 weeks.
The subject of data set [5] is Mus musculus. Nature of the data set: Anti-obesity activity in C57BL/6J mouse model of diet-induced obesity assessed as reduction in adipose tissues by measuring iWAT at 10 mg/kg, ip dosed daily for 8 weeks. Format: functional, organism-based. The method in brief: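 After eight weeks of daily ip dosing at 10 mg/kg with high-fat diet (60% fat calories) in C57BL/6J mice starting at 12 weeks, gross appearance of dissected eWAT, iWAT and BAT was photographed against a 1 cm × 1 cm grid.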

For a further data set, the target named is hERG (KCNH2) (Homo sapiens, UniProt Q12809). The data set can be described thus: Inhibition of human ERG at 10 uM relative to control.
For data set [6], the system named is Mus musculus. Nature of the data set: Anti-obesity activity in C57BL/6J mouse model of diet-induced obesity assessed as induction of thermogenic activity by measuring increase in Ucp1 protein expression in BAT at 10 mg/kg, ip dosed daily for 8 weeks immunohistochemistry. It counts as functional, organism-based. The method in brief:
(§2)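 C57BL/6J mice fed a 60% fat-calorie diet from 12 weeks of age, dosed ip daily for eight weeks. For Ucp1 mRNA, total RNA was extracted from BAT or iWAT with TRIzol and analysed by quantitative RT-PCR as relative expression. UCP1 protein was detected by immunohistochemistry on five-micron paraffin sections. n = 5/group.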

In data set [7] the test system is Mus musculus. Nature of the data set: Anti-obesity activity in C57BL/6J mouse model of diet-induced obesity assessed as increase in multilocular adipocytes at 10 mg/kg, ip dosed daily for 8 weeks by H and E staining based histological analysis. Format: functional, organism-based. Put shortly:
as §1

Data set [8] in a line: Drug level in ICR mouse brain at 10 mg/kg, ip after 1 hr. Conditions: read-out: Drug uptake. Format: ADME, organism-based. Put shortly: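 Male ICR mice received 10 mg/kg ip in DMSO/PEG400/saline 5:40:55 (v/v/v), 5 mL/kg. At 1 h, heart blood was spun to plasma. Mice were perfused with heparinized saline, and brains were homogenized in 3 volumes PBS. Analyte was quantified by LC-MS/MS. Brain quantification limit 31.3 ng/g. n = 3; mean SD.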

Data set [9] relates to Mus musculus. Nature of the data set: Anti-hepatic steatosis activity in C57BL/6J mouse model of diet-induced obesity assessed as reduction in plasma TG level at 10 mg/kg, ip dosed daily for 8 weeks colorimetry. Format: functional, organism-based.
For data set [10], the system named is Mus musculus. The data set can be described thus: Anti-hepatic steatosis activity in C57BL/6J mouse model of diet-induced obesity assessed as reduction in plasma cholesterol level at 10 mg/kg, ip dosed daily for 8 weeks colorimetry. Format: functional, organism-based.
The next data set deals with T1, CYP1A2 (Homo sapiens, UniProt P05177).
T1 sequence (P05177 whole entry): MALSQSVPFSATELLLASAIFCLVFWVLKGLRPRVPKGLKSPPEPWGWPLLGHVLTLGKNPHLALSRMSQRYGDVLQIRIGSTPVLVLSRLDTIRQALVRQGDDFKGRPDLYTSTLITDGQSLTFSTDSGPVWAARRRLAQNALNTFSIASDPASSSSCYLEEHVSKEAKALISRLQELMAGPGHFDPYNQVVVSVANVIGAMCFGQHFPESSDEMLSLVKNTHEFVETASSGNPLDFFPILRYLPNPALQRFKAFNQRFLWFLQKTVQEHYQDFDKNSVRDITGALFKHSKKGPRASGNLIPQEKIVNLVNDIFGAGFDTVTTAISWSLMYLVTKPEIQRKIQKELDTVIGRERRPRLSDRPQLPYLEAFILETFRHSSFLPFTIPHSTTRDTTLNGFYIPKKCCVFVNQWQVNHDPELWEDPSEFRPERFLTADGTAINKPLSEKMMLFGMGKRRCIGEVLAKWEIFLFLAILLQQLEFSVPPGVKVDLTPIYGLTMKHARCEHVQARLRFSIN
Nature of the data set: Inhibition of CYP1A2 (unknown origin) at 10 uM relative to control. It counts as ADME.

Data set [11] deals with Mus musculus. The data set can be described thus: Anti-obesity activity in C57BL/6J mouse model of diet-induced obesity assessed as suppression of body weight gain at 10 mg/kg, ip dosed daily for 8 weeks […]. It counts as functional, organism-based.
The test system of data set [12] is Mus musculus. The data set can be described thus: Anti-obesity activity in C57BL/6J mouse model of diet-induced obesity assessed as induction of thermogenic activity by measuring increase in Ucp1 mRNA expression in iWAT at 10 mg/kg, ip dosed daily for 8 weeks by RT-PCR analysis. Format: functional, organism-based. The method in brief: as §2
Data set [13] relates to Mus musculus. The data set can be described thus: Anti-obesity activity in C57BL/6J mouse model of diet-induced obesity assessed as reduction in adipocyte size in eWAT at 10 mg/kg, ip dosed daily for 8 weeks by H and E staining based histological analysis. Format: functional, organism-based. The method in brief: as §1
The test system of data set [14] is Mus musculus. The data set can be described thus: Anti-obesity activity in C57BL/6J mouse model of diet-induced obesity assessed as suppression of 5-HT levels in serum at 10 mg/kg, ip dosed daily for 8 weeks by LC-MS/MS analysis. Format: functional, organism-based. The method in brief:
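C57BL/6J mice, 12 weeks old, on high-fat diet (60% fat calories) were dosed daily ip with vehicle or 10 mg/kg for eight weeks. Serum was isolated from cardiac-puncture blood and 5-HT was quantified by LC-MS/MS. n = 5/group; means SEM.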

Data set [15] relates to Mus musculus. Nature of the data set: Anti-obesity activity in C57BL/6J mouse model of diet-induced obesity assessed as induction of thermogenic activity by measuring increase in Ucp1 protein expression in iWAT at 10 mg/kg, ip dosed daily for 8 weeks immunohistochemistry. It counts as functional, organism-based. Put shortly:
as §2

Structures are written as SMILES. Activity calls are given as the source filed them. The calls are words filed in the database; no cut-off is given here. Where only a bound is given, the exact number is not on record here.

Sequence of CYP3A4 (P08684 whole entry): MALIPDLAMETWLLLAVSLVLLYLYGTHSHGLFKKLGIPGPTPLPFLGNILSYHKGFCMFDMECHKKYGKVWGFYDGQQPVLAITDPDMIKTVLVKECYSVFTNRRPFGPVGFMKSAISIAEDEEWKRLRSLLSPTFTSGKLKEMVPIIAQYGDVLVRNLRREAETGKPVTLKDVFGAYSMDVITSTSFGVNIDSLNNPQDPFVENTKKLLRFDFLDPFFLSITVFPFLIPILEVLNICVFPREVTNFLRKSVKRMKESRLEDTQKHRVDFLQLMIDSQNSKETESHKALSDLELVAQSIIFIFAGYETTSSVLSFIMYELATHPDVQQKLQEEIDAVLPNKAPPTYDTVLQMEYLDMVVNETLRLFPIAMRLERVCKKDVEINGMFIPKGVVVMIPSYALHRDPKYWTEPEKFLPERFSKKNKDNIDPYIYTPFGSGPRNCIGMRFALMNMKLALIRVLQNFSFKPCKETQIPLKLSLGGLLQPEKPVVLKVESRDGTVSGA
Sequence of hERG (KCNH2) (Q12809 whole entry): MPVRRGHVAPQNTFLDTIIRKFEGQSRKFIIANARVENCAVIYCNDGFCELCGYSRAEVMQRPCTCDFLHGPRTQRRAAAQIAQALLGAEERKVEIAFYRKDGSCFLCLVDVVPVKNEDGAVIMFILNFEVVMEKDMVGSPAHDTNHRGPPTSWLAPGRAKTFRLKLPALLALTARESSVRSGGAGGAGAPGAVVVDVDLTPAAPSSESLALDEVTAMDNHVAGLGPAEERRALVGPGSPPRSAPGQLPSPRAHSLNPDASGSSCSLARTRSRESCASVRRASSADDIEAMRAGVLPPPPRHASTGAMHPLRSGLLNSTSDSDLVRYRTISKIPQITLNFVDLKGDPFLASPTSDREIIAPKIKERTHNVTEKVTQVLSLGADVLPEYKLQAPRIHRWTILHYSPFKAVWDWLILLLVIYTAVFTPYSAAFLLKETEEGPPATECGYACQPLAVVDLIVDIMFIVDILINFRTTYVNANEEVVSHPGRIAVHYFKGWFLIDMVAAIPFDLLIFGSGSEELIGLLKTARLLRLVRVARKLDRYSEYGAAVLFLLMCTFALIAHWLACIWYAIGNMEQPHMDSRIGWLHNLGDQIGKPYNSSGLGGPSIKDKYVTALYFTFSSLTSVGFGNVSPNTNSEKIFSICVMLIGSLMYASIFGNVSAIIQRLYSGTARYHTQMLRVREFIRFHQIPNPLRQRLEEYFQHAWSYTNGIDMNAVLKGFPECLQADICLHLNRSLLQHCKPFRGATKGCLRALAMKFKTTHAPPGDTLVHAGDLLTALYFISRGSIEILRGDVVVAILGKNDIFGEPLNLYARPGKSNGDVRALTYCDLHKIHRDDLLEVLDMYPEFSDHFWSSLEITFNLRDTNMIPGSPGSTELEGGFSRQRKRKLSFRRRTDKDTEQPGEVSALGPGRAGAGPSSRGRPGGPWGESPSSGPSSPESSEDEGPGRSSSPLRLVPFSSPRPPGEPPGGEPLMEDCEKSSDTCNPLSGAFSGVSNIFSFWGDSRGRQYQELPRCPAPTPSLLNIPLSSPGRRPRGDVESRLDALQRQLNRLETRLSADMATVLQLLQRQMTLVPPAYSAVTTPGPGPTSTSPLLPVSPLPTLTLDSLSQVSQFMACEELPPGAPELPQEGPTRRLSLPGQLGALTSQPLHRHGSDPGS

Usually inhibition stands for the drop in the measured response relative to a control, in per cent. Lower therefore signals little suppression. In the case of `COc1ccc(-c2nc(-c3ccc(C[C@H](N)C(=O)O)cc3)no2)cc1-c1ccc(O)cc1.Cl`, the outcome in the data set on Mus musculus [1], in the data set on Mus musculus [2], with Mus musculus [3], in the data set on Mus musculus [5], in the data set on Mus musculus [6] and with Mus musculus [7] was Active. In addition, the result with Mus musculus [9], in the data set on Mus musculus [10], in the data set with Mus musculus [11], in the data set with Mus musculus [12], in the data set with Mus musculus [13] and in the data set with Mus musculus [14] was Active. Further, the inhibition at 10 µM against CYP3A4 was < 1%; at hERG (KCNH2), 24.3%; against CYP1A2 it was 3.2%. Besides, the result with Mus musculus [4] and in the data set on Mus musculus [15] was inactive. Moreover, the concentration at 1 h in data set [8] was < 31.3 ng/g.
